NF-kB neuron act – compounds increasing NF-kB expression in human neuronal cells. NF-kB reporter expression; active compounds read high. fold change at 12.5 µM. actives 1.6% (n = 190,000). AID 1239; in the data active = fold change above about 3.3
FLuc stim CS – firefly luciferase counter-screen for stimulation assays. ATPlite luciferase biochemical, luminescence, 10 min; 0 = ATP-free wells, 1 = DMSO control. activation factor at 10 µM. 200,000 tested, under 10 active;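 active = luciferase activation factor, scaled between plate controls, of at least 2 with compound at 10 µM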
Target sequence (P08659 whole entry, looked up): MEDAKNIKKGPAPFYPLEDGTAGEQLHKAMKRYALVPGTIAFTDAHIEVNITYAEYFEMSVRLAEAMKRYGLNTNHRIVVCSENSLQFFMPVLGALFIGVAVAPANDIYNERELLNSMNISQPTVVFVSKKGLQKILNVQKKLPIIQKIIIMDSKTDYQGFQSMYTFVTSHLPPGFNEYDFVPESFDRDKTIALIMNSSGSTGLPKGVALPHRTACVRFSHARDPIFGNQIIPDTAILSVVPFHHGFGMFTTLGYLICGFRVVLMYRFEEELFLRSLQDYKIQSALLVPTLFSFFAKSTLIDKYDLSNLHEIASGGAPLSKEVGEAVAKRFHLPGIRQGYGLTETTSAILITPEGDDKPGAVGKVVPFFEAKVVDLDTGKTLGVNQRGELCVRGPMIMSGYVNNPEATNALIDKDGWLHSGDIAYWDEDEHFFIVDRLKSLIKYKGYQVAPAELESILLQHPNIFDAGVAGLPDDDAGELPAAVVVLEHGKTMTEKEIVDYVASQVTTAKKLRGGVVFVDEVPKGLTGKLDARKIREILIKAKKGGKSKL
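Material: Luciferase/luciferin reagent mix; Doses: test compounds dosed from 2 mM stocks in 100% DMSO; Schedule: 10 min incubation after luciferase reagent addition, room temperature; Measured by: luminescence from luciferase reaction; Read-out: luminescence gain marking luciferase activators.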
FLuc inh counter – Photinus pyralis luciferase inhibition counter-screen; P08659; ATPLite firefly luciferase biochemical luminescence, 10 min; inhibition, % at 10 µM; actives 1.5% (n = 200,000);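 active = inhibition above about 50% when tested at 10 µM, limit read from the data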
APP 5'UTR act – APP 5'UTR luciferase reporter activation. SH-SY5Y APP 5'UTR luciferase reporter, luminescence; zero percent = DMSO vehicle wells. activation, % at 2 µM. actives 1% (n = 190,000). AID 1276;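 active = activation above a set limit, based on mean plus 3 SD of controls, cut at about 140% in these data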
STAT1 act – STAT1 signaling activation | NIH 3T3 STAT1-luciferase reporter, IFN-gamma, luminescence; 100% = IFN-gamma alone, no compound | activation (% of control), % at 5.5 µM | actives 2.6% (n = 200,000);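 active = activation above the screen-wide mean activation plus 3 SD, cut at about 130% in these data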;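 note: raw ratio to IFN-gamma control signal so 100% means no change and 0% no light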
* hit, by the source's call. Sampled rows, rich in hits. Any-hit rate of the full collection: about 4.1%.

Results for CN(C)c1ccc(C=Nc2ccc(N(C)C)cc2)cc1 ?
NF-kB neuron act: 0.93; FLuc stim CS: 0.6; FLuc inh counter: 36; APP 5'UTR act: 175*; STAT1 act: 144*

Results for O=C(/C=C/c1cccc(Cl)c1)c1nc2ccccc2[nH]1 ?
NF-kB neuron act: 2.5; FLuc stim CS: 0.6; FLuc inh counter: 44; APP 5'UTR act: -2; STAT1 act: 106

How did Cc1ccsc1/C=N/NC(=O)CO do in these assays?
NF-kB neuron act: 1.2; FLuc stim CS: 1.1; FLuc inh counter: -8; APP 5'UTR act: 8; STAT1 act: 100

How did O=C(Nc1nc2cc3c(cc2s1)OCCO3)c1cccc(N2C(=O)CCC2=O)c1 do in these assays?
NF-kB neuron act: 1.3; FLuc stim CS: 0.2; FLuc inh counter: 81*; APP 5'UTR act: 6; STAT1 act: 110

How did CCOC(=O)c1[nH]c(C)c(/C(O)=C2\C(=O)C(=O)N(CCN(C)C)C2c2ccc(C)o2)c1C (stereo not drawn) do in these assays?
NF-kB neuron act: 1; FLuc stim CS: 1.1; FLuc inh counter: -11; APP 5'UTR act: -6; STAT1 act: 98

What do the screens show for `Clc1ccc2nc(N3CCCCC3)[nH]c2c1`?
NF-kB neuron act: 5.3*; FLuc stim CS: 0.6; FLuc inh counter: 39; APP 5'UTR act: 119; STAT1 act: 136*

How did O=C(/C=C/c1c(F)cccc1Cl)c1ccc(F)cc1 do in these assays?
NF-kB neuron act: 1.2; FLuc stim CS: 0.9; FLuc inh counter: 8; STAT1 act: 90

How did COc1ccc(NC(=S)NC(=O)c2ccc(Br)o2)cc1 do in these assays?
NF-kB neuron act: 2.7; FLuc stim CS: 0.8; FLuc inh counter: 20; APP 5'UTR act: 32; STAT1 act: 147*

How did N#CC1=C(N)Oc2cc(O)ccc2C1c1cccnc1 (stereo not drawn) do in these assays?
NF-kB neuron act: 1.1; FLuc stim CS: 1; FLuc inh counter: -4; APP 5'UTR act: 12; STAT1 act: 98

How did O=C(O)CCC(=O)Nc1ccc(C(=O)OC2CCCCC2)cc1 do in these assays?
NF-kB neuron act: 0.87; FLuc stim CS: 0.9; FLuc inh counter: 12; APP 5'UTR act: -17; STAT1 act: 101

What do the screens show for `COc1ccc2nc(NC(=O)Nc3cccc4ccccc34)sc2c1`?
NF-kB neuron act: 1.1; FLuc stim CS: 0.8; FLuc inh counter: 15; APP 5'UTR act: 77; STAT1 act: 123

How did COc1ccc(C(=O)C[n+]2cn(C(F)F)c3ccccc32)c(F)c1 do in these assays?
NF-kB neuron act: 1.5; FLuc stim CS: 1; FLuc inh counter: -1; APP 5'UTR act: -4; STAT1 act: 130*

How did S=C(Nc1ccc(Oc2ccc(NC(=S)NC3CCCCC3)cc2)cc1)NC1CCCCC1 do in these assays?
NF-kB neuron act: 1.1; FLuc stim CS: 1; FLuc inh counter: 2; APP 5'UTR act: -18; STAT1 act: 94

How did CC(C)c1ccc(/C=C/C(=O)NC2=NCCS2)cc1 do in these assays?
NF-kB neuron act: 3.1; FLuc stim CS: 0.3; FLuc inh counter: 67*; APP 5'UTR act: 222*; STAT1 act: 95

How did CCCCN1C(=O)/C(=C/C=C2\SCCN2C)SC1=S do in these assays?
NF-kB neuron act: 3; FLuc stim CS: 0.9; FLuc inh counter: 12; APP 5'UTR act: 62; STAT1 act: 130*

How did O=C(NCCN1CCOCC1)c1cc(-c2cccs2)on1 do in these assays?
NF-kB neuron act: 5.8*; FLuc stim CS: 1; FLuc inh counter: -2; APP 5'UTR act: 20; STAT1 act: 116

How did COc1ccccc1N1CCN(C(=O)C2CCCO2)CC1 (stereo not drawn) do in these assays?
NF-kB neuron act: 0.86; FLuc stim CS: 1; FLuc inh counter: -4; APP 5'UTR act: -15; STAT1 act: 104

How did CC1CC1C(=O)Nc1nc(-c2ccccn2)cs1 (stereo not drawn) do in these assays?
NF-kB neuron act: 1.2; FLuc stim CS: 1; FLuc inh counter: 2; APP 5'UTR act: 8; STAT1 act: 101

Results for Cc1noc(/C=C/Nc2ccc(F)cc2F)c1[N+](=O)[O-] ?
NF-kB neuron act: 6.9*; FLuc stim CS: 1; FLuc inh counter: 1; APP 5'UTR act: 173*; STAT1 act: 147*

How did CC[N+](CC)(CC=C(C)C)CC(=O)OC do in these assays?
NF-kB neuron act: 1; FLuc stim CS: 1; FLuc inh counter: -2; APP 5'UTR act: -14; STAT1 act: 108

What do the screens show for `Cc1nc2ccc(NC(=O)c3ccc4ccccc4n3)cc2s1`?
NF-kB neuron act: 2.3; FLuc stim CS: 0.8; FLuc inh counter: 15; APP 5'UTR act: 76; STAT1 act: 135*

How did O=C(/C=C/N1CCOCC1)c1cc2ccccc2o1 do in these assays?
NF-kB neuron act: 2; FLuc stim CS: 0.6; FLuc inh counter: 41; APP 5'UTR act: 27; STAT1 act: 127

Results for O=c1oc2ccccc2c2c1ncn2C1CCCCC1 ?
NF-kB neuron act: 1.2; FLuc stim CS: 1; FLuc inh counter: -4; APP 5'UTR act: 8; STAT1 act: 101

What do the screens show for `Cc1ccc(C(=O)c2cc3ccccc3o2)cc1[N+](=O)[O-]`?
NF-kB neuron act: 2; FLuc stim CS: 1; FLuc inh counter: 1; APP 5'UTR act: 79; STAT1 act: 139*

What do the screens show for `N/C(=N\OC(=O)CCC1CCCC1)c1cccnc1`?
NF-kB neuron act: 1.5; FLuc stim CS: 0.3; FLuc inh counter: 74*; APP 5'UTR act: 10; STAT1 act: 100

How did Cc1ccc(NCCC(=O)c2cccs2)cc1C do in these assays?
NF-kB neuron act: 1.6; FLuc stim CS: 0.6; FLuc inh counter: 38; APP 5'UTR act: 82; STAT1 act: 143*

What do the screens show for `CCOC(=O)N1CCN(C(=O)CN(c2cc(C(F)(F)F)ccc2Cl)S(C)(=O)=O)CC1`?
NF-kB neuron act: 1.5; FLuc stim CS: 1.1; FLuc inh counter: -5; APP 5'UTR act: -8; STAT1 act: 98

Results for CC1=C(C(=O)Nc2ccc(C)cc2C)C(c2cccc(Cl)c2)n2nc(C(=O)OC(C)C)nc2N1 (stereo not drawn) ?
NF-kB neuron act: 1.1; FLuc stim CS: 1.1; FLuc inh counter: -6; APP 5'UTR act: -11; STAT1 act: 102

Results for O=C1/C(=C\c2cccnc2)Sc2ccccc21 ?
NF-kB neuron act: 0.95; FLuc stim CS: 0.4; FLuc inh counter: 60*; APP 5'UTR act: 14; STAT1 act: 91

How did Cc1ccc(C(=O)N/N=C/C2=Cc3ccccc3OC2C)cc1 (stereo not drawn) do in these assays?
NF-kB neuron act: 1.1; FLuc stim CS: 0.6; FLuc inh counter: 40; APP 5'UTR act: 36; STAT1 act: 99

Results for CCc1ccc(NC(=O)Nc2cccs2)cc1 ?
NF-kB neuron act: 3.8*; FLuc stim CS: 0.2; FLuc inh counter: 85*; APP 5'UTR act: 6; STAT1 act: 134*

Results for CCOC(=O)CNc1c(-c2ccccc2)nc2ccc(Cl)cn12 ?
NF-kB neuron act: 2.1; FLuc stim CS: 0.8; FLuc inh counter: 25; APP 5'UTR act: 20; STAT1 act: 113

Results for N/C(=N\c1nc2ccccc2o1)NC(=O)c1ccccc1NC(=O)c1ccccc1 ?
NF-kB neuron act: 1.2; FLuc stim CS: 1; FLuc inh counter: -4; APP 5'UTR act: 3; STAT1 act: 97
